# NR3A LBD binder: modulates the human NR3A ligand-binding domain; Tm shift relative to glycine control, % at 25 µM; 2.5% of 340,000 active; NR3A LBD differential scanning fluorimetry, Tm shift; 0% = protein alone, 100% = glycine-bound protein;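 active = melting temperature shift of at least 10% of the positive control shift, at one fixed dose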
# T cruzi repl: T. cruzi replication inhibition. T. cruzi beta-gal in NIH3T3, luminescence, 90 h. inhibition, % (test concentration not listed). 1.4% of 300,000 active. AID 1885;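 active = mean inhibition across valid replicates above about 55%, limit read from the data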;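 also: signal also drops with host cell toxicity which is not excluded here; 0% = plate median of DMSO wells and 100% = zero luminescence signal; higher percent means less beta-gal luminescence so fewer parasites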
#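 System – NIH/3T3 host cells with β-galactosidase reporter T. cruzi · Doses – single 50 nL compound addition per well in DMSO · Reagent – 5000 T. cruzi trypomastigotes/well · Medium – Low-serum DMEM with 2% FBS · Timing – ≥90 h infection period, 3 h prior cell attachment · Evaluation – parasite load inhibition, % · Technique – GalScreen luminescence, 60 min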
# PREPL inhibitor: inhibitors of human prolyl oligopeptidase-like enzyme PREPL; AID 2751; recombinant PREPL, fluorescence polarization activity-based probe; inhibition, % at 5.96 µM; 0.68% of 320,000 active; in the data active = inhibition above about 43%;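 also: 0% = enzyme with DMSO and 100% = wells lacking enzyme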
# Target sequence (Q4J6C6 whole entry, looked up): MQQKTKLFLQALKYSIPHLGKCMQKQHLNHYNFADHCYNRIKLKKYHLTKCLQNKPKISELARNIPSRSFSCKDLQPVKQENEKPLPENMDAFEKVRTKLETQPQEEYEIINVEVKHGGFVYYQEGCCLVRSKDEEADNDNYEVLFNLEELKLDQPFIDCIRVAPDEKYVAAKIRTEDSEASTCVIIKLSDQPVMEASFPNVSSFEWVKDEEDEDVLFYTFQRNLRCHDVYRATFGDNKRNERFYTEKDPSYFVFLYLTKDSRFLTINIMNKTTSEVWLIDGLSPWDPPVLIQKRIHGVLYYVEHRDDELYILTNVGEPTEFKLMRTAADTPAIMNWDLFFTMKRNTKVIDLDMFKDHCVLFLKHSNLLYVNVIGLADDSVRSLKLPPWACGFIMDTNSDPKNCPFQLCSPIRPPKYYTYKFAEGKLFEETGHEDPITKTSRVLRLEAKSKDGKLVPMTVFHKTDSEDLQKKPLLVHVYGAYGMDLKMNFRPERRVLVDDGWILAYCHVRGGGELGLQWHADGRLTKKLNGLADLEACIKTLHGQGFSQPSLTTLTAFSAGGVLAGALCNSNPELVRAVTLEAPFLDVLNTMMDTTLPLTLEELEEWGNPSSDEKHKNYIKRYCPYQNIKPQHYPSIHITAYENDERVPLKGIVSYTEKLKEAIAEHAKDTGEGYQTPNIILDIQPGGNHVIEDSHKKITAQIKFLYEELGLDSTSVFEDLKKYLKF
# Beta apoptosis: beta cell apoptosis inhibition; AID 435005; protection from apoptosis, % (no concentration beside the values); 0.8% of 300,000 active; INS-1E cytokine-induced death, ATP luminescence, 48 h; percent of positive-control rescue, neutral wells zero;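 active = Every replicate reaches about 75%, or at least half do and their mean reaches it too, limit read from the data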;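 also: 0% = cytokine-treated negative control wells and 100% = positive control rescue; higher means more ATP so stronger rescue from cytokine killing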
# CHOP inh: blocks CHOP induction under ER stress | 3.8% of 220,000 active | inhibition, % at 10 µM | CHO-K1 CHOP-promoter luciferase, tunicamycin-induced, 15-18 h;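 active = compounds that reduced the stress-induced luciferase reporter signal by more than about 70% of percent inhibition, limit read from the data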;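 also: 0% = tunicamycin plus vehicle and 100% = wells without tunicamycin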
# CSC inhib: blocks cancer stem cells. 1.1% of 300,000 active. cancer stem cell-like cells viability, luminescence. inhibition, % at 7.5 µM; in the data active = inhibition above about 75%; tested in HMLE shEcad cells
# An asterisk follows results filed as active; ? = inconclusive; . = no result given. In the library only some 6.7% were active in any assay of this set; here they are far more common.
SMILES,NR3A LBD binder,T cruzi repl,PREPL inhibitor,Beta apoptosis,CHOP inh,CSC inhib
O=C(CSc1nnnn1-c1ccc2c(c1)OCCO2)Nc1nc2c(s1)CCCC2,-11,21,-4,.,87*,.
CCOC(=O)Nc1ccc(Oc2ccccc2)cc1,2,-18,-6,4,73*,-9
COc1ccc(NC2CCCN(C(=O)CCc3ccncc3)C2)cc1OC (stereo unspecified),0,1,9,2,.,.
C[C@@]12CCC=C[C@H]1[C@H](c1ccc3ccccc3c1)N(Cc1ccccc1)C2=O,0,22,-9,-8,51,86*
CCc1ccc(NC(=O)COC(=O)/C(=C/c2ccccc2OC)c2ccccc2)cc1,23*,-18,1,-4,11,2
Cc1cc(C)c2cc(CN(Cc3nnnn3C3CCCCC3)CC3CCCO3)c(=O)[nH]c2c1 (stereo unspecified),-9,-3,-1,-1,71*,-18
COc1cc(/C=N/NC(=Nc2ccc(C)cc2)c2nc3ccccc3s2)ccc1O,-21,42,8,16,74*,.
CCC(C)NCCOc1ccc(C(C)(C)c2ccccc2)cc1 (stereo unspecified),-3,65*,-73,4,3,?
Cc1ccc(C2C(C=Nc3c(C)n(C)n(-c4ccccc4)c3=O)=C(c3ccccc3)Oc3ccccc32)cc1 (stereo unspecified),2,33,0,80*,37,.
CCOc1ccccc1-c1nc(-c2ccc(NC(=O)c3ccc(Br)o3)cc2)no1,16*,34,-24,17,-31,64
Cc1nn(CC(C)C(=O)N2CCN(S(=O)(=O)c3ccc(Cl)cc3)CC2)c(C)c1C (stereo unspecified),-1,8,27,-1,.,9
COc1cccc2sc(Nc3nnc(-c4ccccc4Cl)o3)nc12,-8,40,26,.,.,71
CC(C)CC(=O)Nc1nnc(SCC(=O)Nc2nccs2)s1,2,-2,-3,6,.,-3
O=C(Cn1nnc(-c2ccccc2NC(=O)c2ccco2)n1)Nc1ccccc1,3,3,-8,-8,85*,.
O=C(NC1CCS(=O)(=O)C1)Oc1ccc(Cl)cc1 (stereo unspecified),0,-8,-7,-8,18,-2
N#Cc1ccc(NC(=O)Cn2cnc(S(=O)(=O)N3CCCC3)c2)cc1,0,-20,9,-9,.,2
O=C(O)CCCN1C(=O)/C(=C\c2ccccc2OCc2ccccc2)SC1=S,4,8,13,-7,.,12
Fc1cccc(NC(=S)Nc2ccc(Br)cc2)c1,27*,7,18,0,34,48
Cc1ccccc1NC(=O)c1ccc(NS(=O)(=O)c2cc(C(C)(C)C)cc(C)c2C)cc1,13*,16,6,2,65,56
Cc1oc(-c2ccc(Cl)cc2)nc1CN1CCC(C(=O)NCc2cccnc2)CC1,0,-12,12,-1,24,-11
O=c1c2ccccc2sc2ccccc12,1,.,.,.,.,.
CCOc1cc(CN2CCC(n3nccc3NC(=O)C3CC3)CC2)ccc1O,2,-6,13,-3,.,-3
CCOC(=O)N1CCN(C(=O)c2oc3ccc(S(=O)(=O)N4CCOCC4)cc3c2C)CC1,1,-2,-4,6,52,-5
Cc1ccc2[nH]c(=O)c(C(c3nnnn3CC3CCCO3)N3CCc4ccccc4C3)cc2c1 (stereo unspecified),0,-3,0,0,24,-1
COc1cc(OC)nc(NC(=O)CSc2nc3ccccc3[nH]2)n1,2,-7,19,-1,10,8
SMILES,NR3A LBD binder,T cruzi repl,PREPL inhibitor,Beta apoptosis,CHOP inh,CSC inhib
COc1cc(OC)c(-c2nc3ccccc3s2)cc1OC,-2,8,22,12,72*,33
CC(=O)N1CCN(c2ncnc3ccccc23)CC1,0,-4,-2,.,.,-6
CCC(=O)NC1=C(NC(C)c2ccccc2)C(=O)c2ccccc2C1=O (stereo unspecified),1,-4,5,.,3,29
O=C(CC(NC(=O)C(F)(F)F)c1ccccc1)Nc1nnc(CCc2ccccc2)s1 (stereo unspecified),-4,-13,1,1,94*,0
Nc1cc(-c2cccc(F)c2)nn1S(=O)(=O)c1cccc2nsnc12,8,0,-2,-8,5,-22
Cc1ccc(OCC(=O)Nc2ccc(-c3nc4ncccc4o3)cc2)c(C)c1,10,-5,-4,3,84*,10
COc1ccc(S(=O)(=O)NCC2CCCN(C(=O)CCSC)C2)cc1 (stereo unspecified),2,-2,-2,.,.,-8
Cc1cccc(-c2noc(CN(C(=O)CCc3ccccc3)C(C)C)n2)c1,7,35,-14,2,70*,13
CC(CCN(C)C)OC(=O)c1ccc(C(C)c2ccccc2)o1 (stereo unspecified),5,72*,-9,0,12,47
O=C(CN1CCN(c2ccc(O)cc2)CC1)Nc1ccc(SC(F)F)cc1,9,-16,22,6,62,134*
COc1ccc(OC)c(NC(=O)CSc2ccc3nnc(-c4ccccn4)n3n2)c1,-5,-2,9,0,.,-7
CCc1oc2ccccc2c1C(=O)c1cc(Br)c(O)c(Br)c1,-13,-8,-5,-3,19,85*
COC(=O)c1ccccc1NC(=O)/C=N/O,1,3,8,-2,19,-1
COc1ccc(CCNC(=O)COC(=O)/C=C/c2cc(OC)c(OC)c(OC)c2)cc1OC,0,7,2,-5,38,-21
CC(C)(C)OC(=O)N1CCC(C(=O)Nc2cccc(C(=O)NCCCc3ccccc3)c2)CC1,-6,.,.,.,.,.
c1coc(-c2nc(-c3ccco3)c(-c3ccco3)nc2-c2ccco2)c1,-27,-1,71*,-11,-60,3
CCCCN(CC)CCNC(=O)c1cc2c(=O)n(C)c3ccccc3c2s1,1,61*,-29,12,.,18
C/C(N=Nc1nc2ccccc2s1)=N\Nc1ccccc1O,1,1,8,70,54,85*
CCc1ccc(NC(=O)c2cccnc2)cc1,-3,-17,0,27,-6,-11
CCN(CC)Cc1c(O)ccc2occ(C(=O)c3ccc(OC)cc3)c12,-4,23,43,-4,6,2
CN(CCOc1ccccc1)CC(O)COCc1ccccc1F (stereo unspecified),1,55*,-6,7,.,-3
CC(C)(C)S(=O)(=O)N1C[C@@H]2CC/C=C\C/C=C\2[C@H]1CCO,-1,.,.,.,.,.
CCNC(=S)N1CCN(c2nc(-c3cccc(OC)c3)cs2)CC1,19*,4,25,0,.,-10
COC(=O)c1sc(-c2ccccc2)cc1NC(=O)C1CC1,1,5,-2,15,4,15
Cc1cc(C)cc(NC(=S)Nc2ccc(Cl)c(Cl)c2)c1,22*,16,0,-1,17,41
Brc1ccc(-c2cn3nc4c(nc3n2)CCCC4)cc1,0,7,2,-3,96*,-2
O=C(C1=C[C@H](c2ccc(Br)cc2)C[C@H](OCCCCO)O1)N1CCN(Cc2ccc3c(c2)OCO3)CC1,-2,65*,34,1,12,-18
